Screening data deposited in PubChem BioAssay by Broad Institute.
CFTR F508del cor: F508del CFTR correction, initial screen, CFBE line, single point; CFBE cells, YFP halide quenching; stimulated with forskolin plus potentiator P3; % fluorescence drop versus neutral controls; activity (quench increase), % at 7.58 µM; 0.36% of 350,000 active;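 active = mean added fluorescence quench of at least 8% versus neutral control, with both replicates also reaching 8%; inconclusive = only one of the mean or replicate conditions met; inactive = mean below 8% and not both replicates reaching 8%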;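 also: cells transiently co-express mutant CFTR-F508del with the halide-sensitive YFP; corrector assay measuring rescue of mutant channel to the surface after 24 h compound exposure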
ERp5 inh: inhibitors of ERp5-driven insulin aggregation, primary screen, biochemical, turbidity, absorbance 650 nm, single point. inhibition, % at 9.99 µM. 0.05% of 350,000 active. 90 min. AID 651711, 2012;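 active = mean replicate inhibition above about 25%, with every replicate also reaching it, limit read from the data, passing the limit was not always enough; inconclusive = only one of those two criteria met; inactive = neither criterion met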
Cneo AK release: Cryptococcus neoformans cell lysis inducers, primary screen, AK release luminescence, single concentration; lysis activity, % at 15 µM; 0.2% of 360,000 active; AID 651654, 2012; C. neoformans lysis, adenylate kinase release luminescence, 4 h; normalised: neutral wells 0, clomiphene wells 100;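 active = mean lysis activity across replicates of at least 80%, whatever share of replicates individually reach that level; inactive = mean lysis activity below 80%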
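Test system: log-phase Cryptococcus neoformans yeast cells. Input: 5 × 10^6 yeast cells/mL. Medium: fresh YPD growth medium. Doses: single dose. Incubation: static 4 h at 37 °C with compound, 1 h detection. Measured by: luminescent adenylate kinase detection reagent. Read-out: signal increase indicating cell lysis. Benchmarks: Clomiphene.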
PDI inh: inhibitors of human PDI, primary screen, biochemical, turbidity, single point, plate reader; inhibition, % at 10 µM; 0.052% of 350,000 active; PDI insulin aggregation turbidity, A650, 90 min; Protein disulfide-isomerase (Homo sapiens), P07237; AID 588391, 2011;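 active = mean inhibition across replicates of 30% or more, whatever share of single replicates reach that level; inconclusive = mean inhibition below 30% while every single replicate reaches 30%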
Target sequence (P07237 whole entry, looked up): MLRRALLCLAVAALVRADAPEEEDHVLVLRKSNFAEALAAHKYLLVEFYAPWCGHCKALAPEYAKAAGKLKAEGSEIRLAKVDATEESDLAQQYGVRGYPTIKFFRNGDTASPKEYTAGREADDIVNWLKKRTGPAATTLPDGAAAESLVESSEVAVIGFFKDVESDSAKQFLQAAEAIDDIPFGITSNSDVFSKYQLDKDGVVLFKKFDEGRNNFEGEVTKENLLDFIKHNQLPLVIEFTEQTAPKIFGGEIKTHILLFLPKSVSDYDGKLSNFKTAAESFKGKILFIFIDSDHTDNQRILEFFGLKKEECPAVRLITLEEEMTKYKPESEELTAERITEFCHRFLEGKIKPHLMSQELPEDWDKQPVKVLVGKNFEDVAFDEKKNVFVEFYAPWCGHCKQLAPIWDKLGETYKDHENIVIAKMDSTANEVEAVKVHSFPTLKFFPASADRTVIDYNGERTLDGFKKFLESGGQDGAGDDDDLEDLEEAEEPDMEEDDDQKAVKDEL
C2C12 statin: suppressors of statin myotoxicity in C2C12 myotubes, primary screen, cell-based, single point, plate reader; rescue of ATP level, % at 7.49 µM; 0.78% of 330,000 active; AID 602340, 2012; C2C12 myotubes + simvastatin, ATP luminescence, 48 h; scaled: DMSO 0, geranylgeraniol control 100;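 active = mean ATP rescue above about 67%, or every replicate alone reaching that limit, limit read from the data, passing the limit was not always enough; inconclusive = no clear call, values can overlap the other calls; inactive = mean under the limit and some replicate under it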;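 also: myotubes were challenged with 10 µM simvastatin during compound exposure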
DENV2 CPE: inhibitors of DENV2 cytopathic effect, primary screen, cell-based, plate reader, single concentration | DENV2-infected cells, cytopathic effect rescue | CPE inhibition, % at 9.99 µM | 1.7% of 350,000 active | AID 651640, 2012; in the data active = CPE inhibition above about 20%, passing the limit was not always enough; inconclusive = no clear call, values can overlap the other calls; tested in BHK-21 cells;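 also: 0% = median of neutral control wells and 100% = median of positive control wells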
* = called active by the depositor; u = inconclusive; x = no result shown. Sampled rows, rich in hits. Any-hit rate of the full collection: about 2.3%.

SMILES	CFTR F508del cor	ERp5 inh	Cneo AK release	PDI inh	C2C12 statin	DENV2 CPE
Cn1cnc(S(=O)(=O)N2CC[C@@H]3[C@H]2c2cc(-c4ccccc4F)ccc2N[C@@H]3CO)c1	-1.2	x	-27.7	x	-8.9	-15.3
Cc1noc(C)c1S(=O)(=O)Nc1ccc2c(c1)C(=O)N([C@H](C)CO)C[C@@H](C)[C@@H](CN(C)Cc1ccncc1)OCCCC[C@H](C)O2	-0.6	2.9	-1.8	x	x	-5.7
OC[C@H]1[C@@H]2c3ccccc3NC[C@@H]2N1CC1CCOCC1	-2.0	2.6	-3.4	x	12.6	22.1*
CCCNC(=O)N[C@H]1C=C[C@H](CC(=O)N2CCN(C)CC2)O[C@@H]1CO	0.8	-1.9	-1.4	x	5.3	24.5*
C[C@@H]1CN([C@@H](C)CO)C(=O)c2cccc(NS(=O)(=O)c3cccs3)c2O[C@@H]1CN(C)S(C)(=O)=O	1.3	0.2	-8.4	x	x	5.2
O=C(Cc1cccc(C(F)(F)F)c1)Nc1cccc(S(=O)(=O)N2CCCC2)c1	1.4	-9.4	-3.5	-2.3	6.2	-1.9
N#CC(C#N)=C1C=C2C=C(N3CCOCC3)CCC2CC1 (stereo not given)	69.9*	-2.5	x	-3.4	x	-4.6
C/C=C/c1ccc([C@@H]2[C@H](CO)N(C(=O)CC)C23CN(C(=O)c2ccccc2)C3)cc1	1.3	-1.6	x	x	x	-9.0
Cc1noc(C)c1NC(=O)N(C)C[C@@H]1Oc2ccc(NC(=O)NC(C)C)cc2CC(=O)N([C@H](C)CO)C[C@H]1C	1.8	-0.3	102.3*	x	-8.0	4.0
C[C@H](CO)N1C[C@H](C)[C@H](CN(C)C(=O)Cc2ccncc2)Oc2ncc(C#C[C@@H](C)O)cc2C1=O	-1.4	-12.4	2.8	x	-13.2	11.0
CCC(=O)N1CC2(CCN(Cc3ccc(Cl)cc3)CC2)c2c([nH]c3cc(OC)ccc23)[C@H]1CO	9.8*	x	x	x	x	-32.8
O=C(c1cccc(F)c1)N1CC[C@@H]2[C@H](CO)Nc3ccc(-c4ccc(F)cc4)cc3[C@@H]21	-1.7	0.9	46.9	x	-5.6	15.0
COc1ccc(S(=O)(=O)N(C)C[C@H]2Oc3c(NC(=O)CCCCCC(=O)Nc4ccccc4N)cccc3C(=O)N([C@@H](C)CO)C[C@@H]2C)cc1	1.0	-3.4	x	x	x	32.1*
C=CCN1C(=O)[C@]2(O[C@H](CCO)[C@@H]([Si](C)(C)c3ccc(OC)cc3)[C@@H]2C)c2cc(NC(=O)[C@H](C)O)ccc21	-1.3	-5.6	2.6	x	x	42.4*
C[C@H]1CN([C@@H](C)CO)C(=O)c2cccc(NC(=O)C3CC3)c2O[C@@H]1CN(C)C(=O)Nc1ccc2c(c1)OCO2	2.3	1.8	-6.9	x	-0.3	0.3
C[C@@H]1CCCCO[C@@H](CN(C)C)[C@H](C)CN([C@@H](C)CO)C(=O)c2cc(NC(=O)Nc3cccc4ccccc34)ccc2O1	-4.1	3.1	1.8	x	35.8	u
C[C@H]1CN([C@@H](C)CO)C(=O)c2cccc(NS(=O)(=O)c3ccc(F)cc3)c2O[C@H]1CN(C)CC1CC1	2.3	3.3	-0.5	x	-11.6	2.7
CCNC(=O)C[C@H]1C=C[C@H](NS(=O)(=O)c2ccc(F)cc2)[C@@H](CO)O1	-2.1	-2.4	-0.1	x	-0.9	-2.1
O=C1C2C3c4ccccc4C(c4ccccc43)C2c2nc3ccccc3n21 (stereo not given)	x	x	0.9	-2.5	114.9*	x
COc1cccc(CN(C)C[C@H]2OCc3cn(nn3)CCCC(=O)N([C@@H](C)CO)C[C@H]2C)c1	0.8	1.8	-5.0	x	3.9	0.3
CN(C)CC(=O)N1[C@@H]2c3ccc(-c4ccccc4)c(=O)n3C[C@@H]2[C@@H](CO)[C@@H]1C(=O)NC1CCC1	x	4.5	-2.3	x	0.5	0.3
CCOC(=O)c1[nH]c2ccc(Br)cc2c1NC(=O)CCN1CCN(C(=O)OCC)CC1	x	x	-2.6	0.5	104.4*	x
CNC(=O)CC1C(=O)N(c2ccc(F)cc2)C(=S)N1NC(=O)c1ccc(Cl)cc1 (stereo not given)	8.0*	-2.8	-0.5	2.3	4.8	-2.6
COCC(=O)Nc1ccc2c(c1)[C@@H]1C[C@@H](CC(=O)NCc3ccc(-c4ccccc4)cc3)O[C@@H](CO)[C@@H]1O2	0.2	-9.3	-2.6	x	-7.4	-0.4
O=C(C[C@H]1CC[C@H]2[C@@H](COC[C@H](O)CN2CC2CCOCC2)O1)N1CCOCC1	-0.7	-2.2	0.2	x	-8.9	-3.1
SMILES	CFTR F508del cor	ERp5 inh	Cneo AK release	PDI inh	C2C12 statin	DENV2 CPE
C[C@@H]1CN([C@H](C)CO)C(=O)c2cc(C#Cc3ccccc3F)cnc2O[C@H]1CN(C)C(=O)C1CC1	2.7	1.9	-4.3	x	10.2	-6.3
CCCC(=O)N1CCC2(CC1)CN(Cc1nccs1)[C@@H](CO)c1[nH]c3cc(OC)ccc3c12	-1.1	-7.8	x	x	x	10.5
C[C@H](CO)N1C[C@H](C)[C@@H](CN(C)C(=O)Nc2cccc3ccccc23)OCCCC[C@H](C)Oc2ccc(NC(=O)NC3CCCCC3)cc2C1=O	-0.8	4.3	-7.7	x	x	113.0*
O=c1cc(CN2CCN(CCO)CC2)c2cc3c(cc2o1)CCC3	x	x	1.0	7.5	7.3	x
COc1cccc(NC(=O)N2[C@@H]3CNC[C@H]2C3c2ccc(-c3cccc(OC)c3)cc2)c1 (stereo not given in full)	-0.6	2.3	x	x	x	-4.6
Nc1ccc(-c2cc3ccccc3c(=O)o2)cc1	-1.5	7.0	2.3	-2.9	4.2	67.5*
CCC(=O)Nc1ccc2c(c1)OC[C@H](C)N(C(=O)c1ccccn1)C[C@@H](C)[C@@H](OC)CN(C)C2=O	x	-3.6	-1.3	x	6.9	-7.7
CC(/C=C/c1ccc(O)cc1)=NNc1ccccc1	17.6*	2.8	-2.2	-8.6	1.0	-2.3
CCc1csc(CCNC(=O)C2CCC(=O)N(CCc3cccc(F)c3)C2)n1 (stereo not given)	1.4	28.3*	5.2	7.5	-2.3	0.0
CCN(CC)S(=O)(=O)c1cc(NC(=O)c2ccc(-n3cncn3)c([N+](=O)[O-])c2)ccc1C	3.8	25.5*	-15.7	-5.4	-15.4	1.9
